From ChEMBL document CHEMBL4732187, “Tetrahydroindazole inhibitors of CDK2/cyclin complexes” (Eur J Med Chem, 2021) come the findings set out here.

The source made the active and inactive calls. No cut-off for these calls is given here.

A short description of data set [1]: Apparent permeability across apical to basolateral side in MDCK cells at 1 uM after 2 hrs by LC-MS/MS analysis. To be noted: dog. Format: ADME, cell-based, Canis lupus familiaris. The procedure, abridged:
(§1)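 MDCK monolayers were washed twice with pre-warmed HBSS (10 mM HEPES, pH 7.4) and equilibrated for 30 min at 37 °C. Compound at 1 μM in HBSS (0.5% DMSO final) was added to the apical or the basolateral donor side. After 2 h at 37 °C, donor and receiver samples were quenched in cold methanol with internal standards and analysed by LC-MS/MS. Runs were in duplicate; 100 μM Lucifer Yellow checked monolayer integrity.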

A short description of data set [2]: Apparent permeability across basolateral to apical side in MDCK cells at 1 uM after 2 hrs by LC-MS/MS analysis. The data set is classed as ADME, cell-based, Canis lupus familiaris. To be noted: dog. The procedure, abridged: as §1
The target of data set [3] is Heat shock protein HSP90 (Homo sapiens) (UniProt P07900+P08238). The data set can be described thus: Inhibition of HSP90 (unknown origin). Format: protein assay.
Data set [4] in a line: Efflux ratio of apparent permeability across basolateral to apical side over apical to basolateral side in MDCK cells at 1 uM after 2 hrs by LC-MS/MS analysis. The conditions noted are these: dog. Format: ADME, cell-based, Canis lupus familiaris. An outline of the steps: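 MDCK monolayers washed twice with pre-warmed HBSS (10 mM HEPES, pH 7.4) and equilibrated 30 min at 37 °C. 1 μM working solution (0.5% DMSO final) added to apical or basolateral donor side, 37 °C for 2 h, run in duplicate. Donor and receiver samples quenched in cold methanol with internal standards and quantified by LC-MS/MS. Monolayer integrity checked by Lucifer Yellow (100 μM) leakage.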

In data set [5] the target is Cyclin-dependent kinase 2/cyclin E1 (Homo sapiens, UniProt P24941). Nature of the data set: Inhibition of CDK2/Cyclin E (unknown origin) using histone H1 as substrate preincubated for 20 mins followed by 33P-ATP addition and measured after 2 hrs by filter binding method. The data set is classed as protein-complex assay.
In another data set the target is CDK2/Cyclin A1 (Homo sapiens, UniProt P24941). The data set can be described thus: Inhibition of CDK2/Cyclin A1 (unknown origin) using histone H1 as substrate preincubated for 20 mins followed by 33P-ATP addition and measured after 2 hrs by filter binding method. The data set is classed as protein-complex assay.
The target of the next data set is CDK2/Cyclin O (Homo sapiens, UniProt P22674+P24941). Nature of the data set: Inhibition of CDK2/Cyclin-O (unknown origin) using histone H1 as substrate preincubated for 20 mins followed by 33P-ATP addition and measured after 2 hrs by filter binding method. Format: protein-complex assay.
The next data set has as its target CDK2/Cyclin A2 (Homo sapiens, UniProt P24941). Nature of the data set: Inhibition of human N-terminal GST-tagged CDK2 (1 to 298 residues)/Cyclin A (174 to 432 residues) expressed in Escherichia coli Turner (DE3) cells assessed as reduction in ADP formation using PKTPKKAKKL as substrate by resorufin dye based fluorescence assay.
Another data set relates to MCF7. The data set can be described thus: Antiproliferative activity against human MCF7 cells assessed as reduction in cell viability up to 200 uM after 72 hrs by alamarBlue assay. Format: functional, cell-based. To be noted: dose microM <=200, time 72.0 hrs. The procedure, abridged:
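MCF-7 cells seeded at 5000 per well and incubated overnight at 37 °C, 5% CO₂, then exposed to 8 concentrations from 0.00256 μM to 200 μM for 72 h. alamarBlue was then added and incubated 90 min at 37 °C. Proliferating cells were read by fluorescence (ex 530 nm, em 590 nm). Staurosporine served as positive control.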
(Alamar Blue is a resazurin reagent that responds to reducing activity.)

Data set [6] can be described thus: Permeability across basolateral to apical side in MDCK cells at 1 uM after 2 hrs by LC-MS/MS analysis. Format: ADME, cell-based, Canis lupus familiaris. The conditions noted are these: dog. An outline of the steps:
as §1

The nature of data set [7]: Permeability across apical to basolateral side in MDCK cells assessed as drug recovery at 1 uM after 2 hrs by LC-MS/MS analysis. Format: ADME, cell-based, Canis lupus familiaris. The conditions noted are these: dog. The procedure, abridged: as §1
For data set [8], the target named is Cyclin-dependent kinase 7/ cyclin H (Homo sapiens) (UniProt P51946+P50613). Nature of the data set: Inhibition of CDK7/Cyclin H (unknown origin) at 1 uM using myelin basic protein as substrate preincubated for 20 mins followed by 33P-ATP addition and measured after 2 hrs by filter binding method. The data set is classed as protein-complex assay. The procedure, abridged:
(§2)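 Radiometric filter-binding kinase assay at 10 μM ATP in pH 7.5 HEPES buffer with MgCl₂, EGTA, Brij35, BSA, Na₃VO₄, DTT and 1% DMSO. Compound was preincubated with kinase for 20 min at rt, then ³³P-ATP was added and the reaction ran 2 h at rt. Substrate was histone H1 at 20 μM, except myelin basic protein at 20 μM for CDK7/cyclin H and a peptide at 20 μM for CDK9/cyclin T1. Single dose, in duplicate.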

The target in data set [9] is CDK2/Cyclin A2 (Homo sapiens) (UniProt P24941+P20248). The data set can be described thus: Inhibition of human N-terminal GST-tagged CDK2 (1 to 298 residues)/Cyclin A (174 to 432 residues) expressed in Escherichia coli Turner (DE3) cells assessed as reduction in ADP formation at 1 uM using PKTPKKAKKL as substrate by resorufin dye based fluorescence assay.
Data set [10] concerns the target CDK2/Cyclin O (Homo sapiens) (UniProt P24941+P22674). Nature of the data set: Inhibition of CDK1/Cyclin-O (unknown origin) at 1 uM using histone H1 as substrate preincubated for 20 mins followed by 33P-ATP addition and measured after 2 hrs by filter binding method. The data set is classed as protein-complex assay. The procedure, abridged: as §2
Data set [11] addresses Cyclin-dependent kinase 2/cyclin E1 (Homo sapiens) (UniProt P24864+P24941). Nature of the data set: Inhibition of CDK1/Cyclin E (unknown origin) at 1 uM using histone H1 as substrate preincubated for 20 mins followed by 33P-ATP addition and measured after 2 hrs by filter binding method. The data set is classed as protein-complex assay. An outline of the steps:
as §2

Data set [12] has as its target Cyclin-dependent kinase 5/CDK5 activator 1 (Homo sapiens) (UniProt Q00535+Q15078). Nature of the data set: Inhibition of CDK5/p25 (unknown origin) at 1 uM using histone H1 as substrate preincubated for 20 mins followed by 33P-ATP addition and measured after 2 hrs by filter binding method. The data set is classed as protein-complex assay. The procedure, abridged: as §2

Data set [13] has as its target Cyclin-dependent kinase 1/cyclin B1 (Homo sapiens) (UniProt P06493+P14635). The data set can be described thus: Inhibition of CDK1/Cyclin B (unknown origin) at 1 uM using histone H1 as substrate preincubated for 20 mins followed by 33P-ATP addition and measured after 2 hrs by filter binding method. The data set is classed as protein-complex assay. An outline of the steps: as §2

In data set [14] the target is CDK2/Cyclin A1 (Homo sapiens) (UniProt P24941+P78396). Nature of the data set: Inhibition of CDK2/Cyclin A1 (unknown origin) at 1 uM using histone H1 as substrate preincubated for 20 mins followed by 33P-ATP addition and measured after 2 hrs by filter binding method. Format: protein-complex assay. An outline of the steps: as §2
The species entered for the next data set is Homo sapiens. Nature of the data set: Inhibition of CDK9/Cyclin T1 (unknown origin) at 1 uM using KTFCGTPEYLAPEVRREPRILSEEEQEMFRDFDYIAD as substrate preincubated for 20 mins followed by 33P-ATP addition and measured after 2 hrs by filter binding method. The procedure, abridged:
as §2

In data set [15] the target is CDK1/Cyclin A (Homo sapiens) (UniProt P06493+P20248). Nature of the data set: Inhibition of CDK1/CyclinA (unknown origin) at 1 uM using histone H1 as substrate preincubated for 20 mins followed by 33P-ATP addition and measured after 2 hrs by filter binding method. Format: protein-complex assay. The procedure, abridged: as §2
Data set [16] concerns the target CDK6/cyclin D1 (Homo sapiens) (UniProt P24385+Q00534). Nature of the data set: Inhibition of CDK6/Cyclin D1 (unknown origin) at 1 uM using RB protein as substrate preincubated for 20 mins followed by 33P-ATP addition and measured after 2 hrs by filter binding method.
For data set [17], the target named is CDK3/Cyclin E (Homo sapiens) (UniProt P24864+Q00526). Nature of the data set: Inhibition of CDK3/Cyclin E (unknown origin) at 1 uM using histone H1 as substrate preincubated for 20 mins followed by 33P-ATP addition and measured after 2 hrs by filter binding method. Format: protein-complex assay. An outline of the steps:
as §2

Data set [18] has as its target Cyclin-dependent kinase 4/cyclin D1 (Homo sapiens) (UniProt P11802+P24385). Nature of the data set: Inhibition of CDK4/Cyclin D1 (unknown origin) at 1 uM using RB protein as substrate preincubated for 20 mins followed by 33P-ATP addition and measured after 2 hrs by filter binding method. Format: protein-complex assay. An outline of the steps:
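Radiometric filter-binding assay of CDK4/cyclin D1 using RB protein at 3 μM and ATP at 10 μM in pH 7.5 HEPES buffer with 1% DMSO. Compound was preincubated for 20 min at rt, then ³³P-ATP was added and the reaction ran 2 h at rt, with spotting on P81 paper. Single dose, in duplicate.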

Sequence of Cyclin-dependent kinase 5/CDK5 activator 1 (Homo sapiens) (Q00535 whole entry): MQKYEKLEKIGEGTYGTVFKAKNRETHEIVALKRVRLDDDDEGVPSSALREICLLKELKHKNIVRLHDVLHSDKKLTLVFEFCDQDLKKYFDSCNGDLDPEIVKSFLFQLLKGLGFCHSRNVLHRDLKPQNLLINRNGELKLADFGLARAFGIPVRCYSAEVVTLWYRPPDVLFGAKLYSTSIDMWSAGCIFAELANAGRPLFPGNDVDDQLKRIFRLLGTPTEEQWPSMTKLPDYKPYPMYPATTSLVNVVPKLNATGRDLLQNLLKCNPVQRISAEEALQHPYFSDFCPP
Sequence of Cyclin-dependent kinase 5/CDK5 activator 1 (Homo sapiens) (Q15078 99-307 partner limits assumed): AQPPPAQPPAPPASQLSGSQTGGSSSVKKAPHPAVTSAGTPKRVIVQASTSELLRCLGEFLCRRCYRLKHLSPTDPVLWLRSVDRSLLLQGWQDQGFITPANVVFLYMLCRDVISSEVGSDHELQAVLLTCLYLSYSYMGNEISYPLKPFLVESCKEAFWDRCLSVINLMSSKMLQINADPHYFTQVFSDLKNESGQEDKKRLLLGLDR
Sequence of CDK1/Cyclin A (Homo sapiens) (P06493 whole entry, looked up): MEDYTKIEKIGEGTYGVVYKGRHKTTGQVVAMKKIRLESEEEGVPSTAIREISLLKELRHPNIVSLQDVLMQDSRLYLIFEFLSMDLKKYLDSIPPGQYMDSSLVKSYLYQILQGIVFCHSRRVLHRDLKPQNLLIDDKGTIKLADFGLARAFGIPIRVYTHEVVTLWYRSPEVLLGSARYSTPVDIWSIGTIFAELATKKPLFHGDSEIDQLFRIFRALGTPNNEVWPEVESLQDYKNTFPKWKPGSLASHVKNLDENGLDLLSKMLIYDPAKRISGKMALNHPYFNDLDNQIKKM
Sequence of CDK1/Cyclin A (Homo sapiens) (P20248 whole entry, looked up): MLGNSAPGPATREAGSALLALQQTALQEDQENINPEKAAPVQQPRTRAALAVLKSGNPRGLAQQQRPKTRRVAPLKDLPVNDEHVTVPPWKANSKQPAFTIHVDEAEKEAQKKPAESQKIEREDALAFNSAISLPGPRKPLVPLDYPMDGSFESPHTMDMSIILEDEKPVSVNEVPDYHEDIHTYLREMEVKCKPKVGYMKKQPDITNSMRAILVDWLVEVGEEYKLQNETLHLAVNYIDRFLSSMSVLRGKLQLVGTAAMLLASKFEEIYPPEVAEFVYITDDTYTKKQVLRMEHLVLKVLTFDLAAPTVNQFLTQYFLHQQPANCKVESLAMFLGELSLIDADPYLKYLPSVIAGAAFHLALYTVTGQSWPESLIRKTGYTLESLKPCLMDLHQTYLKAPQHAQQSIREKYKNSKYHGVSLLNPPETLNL
Sequence of Cyclin-dependent kinase 1/cyclin B1 (Homo sapiens) (P06493 whole entry, looked up): as the sequence (P06493 whole entry, looked up) above
Sequence of Cyclin-dependent kinase 1/cyclin B1 (Homo sapiens) (P14635 whole entry, looked up): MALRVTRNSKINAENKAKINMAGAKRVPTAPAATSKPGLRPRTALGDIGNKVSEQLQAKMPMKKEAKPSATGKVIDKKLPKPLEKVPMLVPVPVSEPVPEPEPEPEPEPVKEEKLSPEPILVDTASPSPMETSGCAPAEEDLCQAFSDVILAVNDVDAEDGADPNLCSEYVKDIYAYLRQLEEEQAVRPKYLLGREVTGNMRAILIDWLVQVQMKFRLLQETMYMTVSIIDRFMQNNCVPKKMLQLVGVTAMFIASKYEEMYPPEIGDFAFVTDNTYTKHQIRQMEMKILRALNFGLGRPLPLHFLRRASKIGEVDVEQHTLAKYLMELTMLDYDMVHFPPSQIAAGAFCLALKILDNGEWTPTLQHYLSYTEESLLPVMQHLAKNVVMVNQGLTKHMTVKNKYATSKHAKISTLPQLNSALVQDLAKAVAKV
Sequence of CDK3/Cyclin E (Homo sapiens) (P24864 whole entry, looked up): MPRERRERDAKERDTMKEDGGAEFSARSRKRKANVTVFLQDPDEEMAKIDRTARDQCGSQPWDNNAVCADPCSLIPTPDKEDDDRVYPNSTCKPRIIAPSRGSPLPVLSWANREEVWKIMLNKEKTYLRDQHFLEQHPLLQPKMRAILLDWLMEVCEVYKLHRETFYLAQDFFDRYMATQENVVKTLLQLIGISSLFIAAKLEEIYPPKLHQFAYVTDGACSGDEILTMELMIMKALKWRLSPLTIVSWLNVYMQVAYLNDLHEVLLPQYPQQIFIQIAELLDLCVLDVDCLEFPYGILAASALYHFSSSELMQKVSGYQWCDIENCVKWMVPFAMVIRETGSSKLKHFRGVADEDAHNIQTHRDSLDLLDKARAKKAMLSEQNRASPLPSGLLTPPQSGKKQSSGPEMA
Sequence of CDK3/Cyclin E (Homo sapiens) (Q00526 whole entry, looked up): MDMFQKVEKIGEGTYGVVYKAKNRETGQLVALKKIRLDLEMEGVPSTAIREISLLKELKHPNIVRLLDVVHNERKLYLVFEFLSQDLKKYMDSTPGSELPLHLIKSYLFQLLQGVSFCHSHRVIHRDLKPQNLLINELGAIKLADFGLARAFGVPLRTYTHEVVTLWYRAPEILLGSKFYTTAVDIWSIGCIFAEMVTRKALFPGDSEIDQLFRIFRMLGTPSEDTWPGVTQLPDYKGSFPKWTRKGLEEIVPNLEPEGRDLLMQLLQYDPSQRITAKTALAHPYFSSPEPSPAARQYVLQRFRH

Regarding `Cc1nn(-c2ccccn2)c2c1C(=O)CC(C)(C)C2Br` (stereo not drawn), the apical-to-basolateral permeability (Papp A→B) at 2 h, 1 µM in data set [1] is 20.1 ×10⁻⁶ cm/s. Also, in data set [2], the Papp B→A at 2 h, 1 µM was determined as 9.52 ×10⁻⁶ cm/s. Also, the inhibition entry in data set [3] was “inactive”. Further, the Ratio in data set [4] was 0.47. The IC50 in [5] was found to be 27.4 nM; at CDK2/Cyclin A1, 134 nM; on CDK2/Cyclin O, 108 nM; at CDK2/Cyclin A2, 2600 nM. In addition, in the data set on MCF7, the outcome was inactive. Besides, the Drug recovery is recorded as 49.8% in data set [6] and 52.4% in data set [7].

Take `Cc1nn(-c2ccccn2)c2c1C(=O)CC(C)C2Br` (cis isomer): the inhibition result in data set [8], in data set [9], in data set [10], in data set [11], in [12] and in data set [13] was “inactive” each time. For the same compound, the inhibition entry (in data set [14]; in the data set filed under Homo sapiens; in data set [15]; in data set [16]; in data set [17]; in data set [18]) was “inactive” in each case.

Broadly, the Papp A→B is the apparent permeability from the apical to the basolateral side of a cell layer. One may read the Papp B→A as how fast a substance crosses the layer from the basolateral side. In general, IC50 refers to the concentration at which inhibition is half-maximal.
